Published values pooled from the literature.
Lines come from different studies, so protocols differ.
Organism: Klebsiella pneumoniae
Observed: microbial growth

COc1cc(Cc2cnc(N)nc2N)cc(OC)c1OC
MIC (broth dilution; ATCC700603): 20 µM

O=C1NN=C(N=Cc2ccc(O)cc2O)C1=NNn1c(-c2ccccc2)nc2ccccc2c1=O
MIC (broth dilution; 24 h): 53.5 µM

CCCCCCC#Cc1cncc(-c2nnc(SCc3ccc([N+](=O)[O-])o3)n2C2CC2)c1
MIC: ≥ 20 µg/mL

O=C(Nc1ccc2c(c1)OC(F)(F)O2)Nc1ccc(Cl)c(C(F)(F)F)c1
MIC (DSM30104): > 100 µM

CC(=O)O[C@H]1C[C@@]2(C)[C@@H](C[C@@H](O)[C@H]3[C@@]4(C)CC[C@@H](O)[C@@H](C)[C@@H]4CC[C@@]32C)/C1=C(\CCC=C(C)C)C(=O)O
MIC (broth dilution; ATCC700603): 640 µM

CCCCCCC#Cc1cncc(-c2nnc(SCc3ccc([N+](=O)[O-])o3)n2C)c1
MIC: ≥ 20 µg/mL

NC[C@H]1O[C@H](O[C@H]2[C@H](O)[C@@H](O[C@H]3O[C@H](CO)[C@@H](O)[C@H](N)[C@H]3O)[C@H](N)C[C@@H]2N)[C@H](N)C[C@@H]1O
MIC (broth dilution; ATCC700603): 1.3 µM

CC1=NN(CNc2ccc(Cl)cc2)C(=O)C1=NNn1c(-c2ccccc2)nc2ccccc2c1=O
MIC (broth dilution; 24 h): 51.5 µM

CCCCCC/C=C\CCCCCCCCCc1cc(O)cc(O)c1
MIC (broth dilution; ATCC10031): > 64 µg/mL

CC1(C)S[C@@H]2[C@H](NC(=O)COc3ccccc3)C(=O)N2[C@H]1C(=O)O
MIC (broth dilution; ATCC10031; 18 h): 4 µg/mL

CO[C@@H](C(N)=O)[C@H](NC(=O)c1ccc(NC(=O)c2ccc(C#N)cc2)cc1)C(=O)Nc1ccc(C(=O)Nc2ccc(C(=O)Nc3ccc(C(=O)O)cc3)c(O)c2OC(C)C)cc1
MIC (DSM30104): 8 µg/mL

CN(C)[C@@H]1C(O)=C(C(N)=O)C(=O)[C@@]2(O)C(O)=C3C(=O)c4c(cc5ccc(CN6CC(F)(F)C6)cc5c4O)C[C@H]3C[C@@H]12
MIC (broth dilution; ATCC13883): 32 µg/mL

O=C1NN=C(N=Cc2ccc(O)c(O)c2)C1=NNn1c(-c2ccccc2)nc2ccccc2c1=O
MIC (broth dilution; 24 h): 53.5 µM

C[C@@H](O)[C@H]1C(=O)N2C(C(=O)O)=C(S[C@@H]3CN[C@H](C(=O)N(C)C)C3)[C@H](C)[C@H]12
MIC (broth dilution; ATCC700603): 0.63 µM

CN(C)Cc1ccc2c(N(C)C)c3c(c(O)c2c1)C(=O)C1=C(O)[C@]2(O)C(=O)C(C(N)=O)=C(O)[C@@H](N(C)C)[C@@H]2C[C@@H]1C3
MIC (broth dilution; ATCC13883): 4 µg/mL

CC(C)Oc1c(NC(=O)c2ccc(NC(=O)[C@H](CC(N)=O)NC(=O)c3ccc(NC(=O)c4ccc(C#N)cn4)cc3)cc2)ccc(C(=O)Nc2ccc(C(=O)O)cc2)c1O
MIC (DSM30104): > 64 µg/mL

CN(C)c1ccc(-c2ccc3cc4c(c(O)c3c2)C(=O)C2=C(O)[C@]3(O)C(=O)C(C(N)=O)=C(O)[C@@H](N(C)C)[C@@H]3C[C@@H]2C4)cc1
MIC (broth dilution; ATCC13883): 32 µg/mL

CCn1cc(C(=O)O)c(=O)c2cc(F)c(N3CCNCC3)cc21
MIC (broth dilution; ATCC43816): 2 µM

CCCCCCC#Cc1cncc(-c2nnc(SCc3ccc(Cl)cc3)n2C2CC2)c1
MIC: ≥ 20 µg/mL

C[C@H]1[C@H](NC(=O)/C(=N\OC(C)(C)C(=O)O)c2csc(N)n2)C(=O)N1S(=O)(=O)O
MIC (broth dilution; ATCC700603): 0.63 µM

O=C(O)c1cn(C2CC2)c2cc(N3CCNCC3)c(F)cc2c1=O
MIC (broth dilution; 24 h): 0.57 µM

CCn1cc(C(=O)O)c(=O)c2ccc(C)nc21
MIC (broth dilution; ATCC700603): 80 µM

Cc1c(CN(C)C(=O)/C=C/c2cnc3c(c2)CC(CCN)C(=O)N3)oc2ccccc12.Cl (stereo not shown)
MIC (broth dilution; BAA2473): 16 µg/mL

NC[C@H]1O[C@H](O[C@H]2[C@H](O)[C@@H](O[C@H]3O[C@H](CO)[C@@H](O)[C@H](N)[C@H]3O)[C@H](N)C[C@@H]2N)[C@H](N)C[C@@H]1O
MIC: 0.5 to 1 µg/mL

CC(=O)NC[C@H]1CN(c2ccc(N3CCOCC3)c(F)c2)C(=O)O1
MIC (broth dilution; ATCC700603): 1280 µM

NC1CCc2c1[nH]c1ccc(Cl)c(Cl)c21 (stereo not shown)
MIC (broth dilution; ATCC10031): 8 µg/mL

O=C1CN(/N=C/c2ccc([N+](=O)[O-])o2)C(=O)N1
MIC (broth dilution; ATCC700603): 320 µM

O=C(Nc1ccc(F)c(Cl)c1)c1cc(Cl)ccc1O
MIC (broth dilution; BAA1705): > 64 µg/mL
